Results from ChEMBL document CHEMBL2040834, “Synthesis, crystal structures and electronic properties of isomers of chloro-pyridinylvinyl-1H-indoles” (Eur J Med Chem, 2012).
Converted amounts (≈) assume the structure as drawn.

How the values were obtained:
[1] = Solubility of the compound in 0.1 M of boric acid at pH 9 by HTS-PCF filter plate analysis; assay type: physicochemical; settings: buffer
Outline: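 Solubility measured by filter-plate filtration at 2.5% final DMSO. Buffers: pH 1.0 (0.1 M HCl, 20 mM NaCl), pH 7.4 (50 mM phosphate, 30 mM NaCl), pH 9.0 (0.1 M boric acid, 20 mM NaCl). Filtrate quantified by C18 LC/MS with UV detection at 254 nm, using a 5–95% acetonitrile gradient in 0.1% acetic acid.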

[2] = target: T1, Tryptophan 2,3-dioxygenase (Homo sapiens, UniProt P48775); assay: Competitive inhibition of human purified TDO by Henri-Michaelis-Menten equation analysis
Outline: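 Recombinant human TDO expressed in E. coli, purified. Kynurenine formation read at 480 nm with Ehrlich's reagent after TCA stop and 65 °C hydrolysis. L-Trp and inhibitor concentrations both varied. Initial rates fitted to Henri–Michaelis–Menten equation for competitive Ki; Km obtained from the same data.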

[3] = target: T1, Tryptophan 2,3-dioxygenase; assay: Inhibition of human purified TDO assessed as formation of kynurenine from N-formylkynurenine preincubated for 10 mins measured after 5 to 20 mins by discontinuous colorimetric method
[4] = target: T1, Tryptophan 2,3-dioxygenase; assay: Inhibition of human purified TDO assessed as initial rate of L-Trp oxidation at 100 uM of substrate concentration

T1 sequence (P48775 whole entry): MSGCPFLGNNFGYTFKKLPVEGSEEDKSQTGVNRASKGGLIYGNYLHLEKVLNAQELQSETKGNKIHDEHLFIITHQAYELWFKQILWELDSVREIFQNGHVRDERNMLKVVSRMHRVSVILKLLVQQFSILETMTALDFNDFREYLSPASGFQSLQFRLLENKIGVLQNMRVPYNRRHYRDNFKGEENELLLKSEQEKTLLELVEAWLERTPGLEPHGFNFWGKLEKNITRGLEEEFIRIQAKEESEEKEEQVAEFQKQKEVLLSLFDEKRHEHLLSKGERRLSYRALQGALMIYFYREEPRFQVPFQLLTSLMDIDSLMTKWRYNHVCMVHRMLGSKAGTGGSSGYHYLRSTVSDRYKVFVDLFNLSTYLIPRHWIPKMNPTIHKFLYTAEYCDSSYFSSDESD

Row | Compound | solubility [1] | Ki [2] | IC50 [3] | IC50 [4]
1 | Clc1cccc2c(/C=C/c3cccnc3)c[nH]c12 | 6 mg/mL (≈ 23.6 mM) | 21 µM | > 50 µM | 32 µM
2 | Clc1ccc2[nH]cc(/C=C/c3cccnc3)c2c1 | 76 mg/mL (≈ 298 mM) | – | 10 µM | –
3 | Clc1ccc2c(/C=C/c3cccnc3)c[nH]c2c1 | 32.1 mg/mL (≈ 126 mM) | – | 5 µM | –
